Published values pooled from the literature.
Each line is one published result; the experiments were not run side by side.
Target: Serine/threonine-protein kinase LATS1 (LATS1, Homo sapiens, UniProt O95835)
Sequence (O95835 1-1130, as in one of the studies): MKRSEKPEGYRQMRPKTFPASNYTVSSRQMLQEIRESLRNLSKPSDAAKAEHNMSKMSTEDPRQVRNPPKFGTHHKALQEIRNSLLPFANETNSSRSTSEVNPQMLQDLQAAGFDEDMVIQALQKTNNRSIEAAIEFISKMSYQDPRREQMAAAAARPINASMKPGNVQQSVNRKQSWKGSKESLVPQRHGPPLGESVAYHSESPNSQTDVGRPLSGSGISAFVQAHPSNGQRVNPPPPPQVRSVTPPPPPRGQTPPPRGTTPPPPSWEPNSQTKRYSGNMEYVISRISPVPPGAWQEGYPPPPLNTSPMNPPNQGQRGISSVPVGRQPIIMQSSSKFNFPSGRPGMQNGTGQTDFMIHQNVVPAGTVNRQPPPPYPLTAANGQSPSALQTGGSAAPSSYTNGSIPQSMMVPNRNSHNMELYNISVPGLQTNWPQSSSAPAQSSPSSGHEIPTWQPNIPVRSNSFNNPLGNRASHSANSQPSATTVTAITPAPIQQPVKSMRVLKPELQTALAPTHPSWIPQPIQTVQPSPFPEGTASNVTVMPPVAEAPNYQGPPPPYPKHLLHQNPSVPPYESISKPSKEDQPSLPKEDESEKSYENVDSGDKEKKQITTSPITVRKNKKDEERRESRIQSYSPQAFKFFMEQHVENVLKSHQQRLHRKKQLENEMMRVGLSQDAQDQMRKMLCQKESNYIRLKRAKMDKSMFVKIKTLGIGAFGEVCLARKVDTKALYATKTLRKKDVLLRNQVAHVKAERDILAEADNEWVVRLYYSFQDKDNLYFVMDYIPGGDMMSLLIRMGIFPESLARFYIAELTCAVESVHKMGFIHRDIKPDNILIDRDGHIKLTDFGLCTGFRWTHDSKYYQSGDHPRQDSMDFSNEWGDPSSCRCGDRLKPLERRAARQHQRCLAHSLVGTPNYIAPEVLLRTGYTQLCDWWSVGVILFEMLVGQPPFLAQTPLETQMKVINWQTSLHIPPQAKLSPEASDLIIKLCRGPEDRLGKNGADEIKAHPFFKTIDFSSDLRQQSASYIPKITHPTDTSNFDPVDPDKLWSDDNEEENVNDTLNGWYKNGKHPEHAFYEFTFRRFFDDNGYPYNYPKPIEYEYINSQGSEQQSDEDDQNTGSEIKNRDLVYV

CCCCC(=O)Nc1ccc(-c2ccc3ncn(CCC)c(=O)c3c2)cn1
remaining binding (binding; competition with immobilised ligand; 0.5 µM): 86%

C=CC(=O)N1CCC([C@@H]2CCNc3c(C(N)=O)c(-c4ccc(Oc5ccccc5)cc4)nn32)CC1
inhibition (enzyme activity; inhibitor; 1 µM): 0%

CN1CCN(C(=O)c2ccc(NC(=O)Nc3ccc(N(C)c4ccnc(Nc5ccc(CS(C)(=O)=O)cc5)n4)cc3)cc2)CC1
remaining binding (binding; 1 µM): 68%

Cc1cc(-c2ccnc3[nH]cc(F)c23)cc(F)c1[C@@]1(O)[C@H](C)CN(C(=O)CN)C[C@@H]1C
residence time (binding; TR-FRET): 7.3 min

C1=C/COCc2cc(ccc2OCCN2CCCC2)Nc2nccc(n2)-c2cccc(c2)COC/1
remaining binding (binding; 0.1 µM): 100%

CC#CC(=O)N1CCC[C@H]1c1nc(-c2ccc(C(=O)Nc3ccccn3)cc2)c2c(N)nccn12
inhibition (enzyme activity; inhibitor; 1 µM): 7%

C[C@H]1CC[C@H](n2c3cnccc3c3cnc(Nc4ccc5c(n4)CCN(C(=O)CO)C5)nc32)CC1
remaining signal (cell-free assay; 1 µM): 47%

Cc1cc(-c2ccnc3[nH]cc(F)c23)cc(F)c1[C@@]1(O)[C@H](C)CN(C2CCS(=O)(=O)CC2)C[C@@H]1C
residence time (binding; TR-FRET): 9.1 min
